Here are results for nine molecules from ChEMBL document CHEMBL1124683, “Synthesis and in vitro activity of 1 beta-methyl C-2 quaternary heterocyclic alkylthio carbapenems” (J Med Chem, 1989).

The structures appear in SMILES notation. Values after ≈ are worked out from the molar mass of the structure shown.

Data set [1] is filed under the species Sus scrofa. Put plainly: Compound was evaluated for the rate of hydrolysis by renal dipeptidase relative to hog renal dipeptidase. It counts as ADME. As to conditions: pig; in the assay text read “relative to imipenem” for “relative to hog renal dipeptidase”. In a few lines:
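Purified hog renal dipeptidase. Substrate was 0.10 mM carbapenem in 50 mM MOPS, pH 7.1, freshly prepared. λmax and ε came from the UV difference spectrum before and after β-lactam cleavage by hydroxylamine at 25 °C. Spontaneous absorbance change was followed at 25 °C, then enzyme was added to give ≥10^-4 AU/s. The corrected rate was converted to nmol min^-1 (mL enzyme)^-1 and expressed relative to imipenem.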

Data set [2] deals with Escherichia coli. Nature of the data set: Compound was tested in vitro for antibacterial activity against Escherichia coli A-15119. It counts as functional. The method, boiled down:
(§1)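 MIC by serial 2-fold dilution in Mueller-Hinton agar, or in broth. Agar surface or broth was inoculated with an appropriately diluted 18–24-h broth culture. Incubation was 37 °C for 17 h. The MIC was the lowest concentration that inhibited visible growth.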

Data set [3] concerns Enterobacter cloacae. Put plainly: Compound was tested in vitro for antibacterial activity against Enterobacter cloacae A-9695. In kind it is functional. In a few lines:
as §1

For data set [4], the system named is Pseudomonas aeruginosa. Nature of the data set: Compound was tested in vitro for antibacterial activity against Pseudomonas aeruginosa. In kind it is functional. In a few lines: as §1
Data set [5] has as its system Proteus vulgaris. Nature of the data set: Compound was tested in vitro for antibacterial activity against Proteus vulgaris A-21559. In kind it is functional. The method, boiled down: as §1
Data set [6] concerns Serratia marcescens. Put plainly: Compound was tested in vitro for antibacterial activity against Serratia marcescens A-20019. It counts as functional. The method, boiled down:
as §1

For data set [7], the system named is Staphylococcus aureus. Put plainly: (§2) Compound was tested in vitro for antibacterial activity against Staphylococcus aureus, pen-res A-9606. In kind it is functional. The method, boiled down: as §1
The subject of data set [8] is Staphylococcus aureus. The description is as §2. It counts as functional, staphylococcus aure. The method, boiled down:
as §1

In general, MIC refers to the lowest concentration found to suppress growth. Low readings indicate greater potency, high ones weaker potency. With `CC(O)[C@H]1C(=O)N2C(C(=O)O)=C(SCc3ccncc3)CC12` (some centres not stated), the Relative rate in data set [1] is recorded as 3.84. Besides, the MIC in data set [2] was determined as 0.03 µg/mL (≈ 0.0936 µM); in data set [3], 0.5 µg/mL (≈ 1.56 µM); in data set [4], 32 µg/mL (≈ 99.9 µM); in data set [5], 0.03 µg/mL (≈ 0.0936 µM); in data set [6], 0.13 µg/mL (≈ 0.406 µM); in data set [7], 0.03 µg/mL (≈ 0.0936 µM).
The molecule `CC(O)[C@H]1C(=O)N2C(C(=O)O)=C(SCc3nccn3C)[C@H](C)C12` (some centres not stated) showed a Relative rate in data set [1] of 0.94. Further, the MIC in data set [2] was determined as 0.008 µg/mL (≈ 0.0237 µM); in data set [3], 0.016 µg/mL (≈ 0.0474 µM); in data set [4], 16 µg/mL (≈ 47.4 µM); in data set [5] it was 0.016 µg/mL (≈ 0.0474 µM); in data set [6], 0.016 µg/mL (≈ 0.0474 µM); in data set [7] it was 0.016 µg/mL (≈ 0.0474 µM).
For the molecule `CC(O)[C@H]1C(=O)N2C(C(=O)[O-])=C(SCc3cc[n+](C)cc3)CC12` (some centres not stated), the Relative rate in data set [1] is reported as 0.84. The minimum inhibitory concentration (MIC) in data set [2] worked out at 0.03 µg/mL (≈ 0.0897 µM); in data set [4], 0.5 µg/mL (≈ 1.5 µM); in data set [5], 0.03 µg/mL (≈ 0.0897 µM); in data set [6], 0.13 µg/mL (≈ 0.389 µM); in data set [7], 0.016 µg/mL (≈ 0.0478 µM).
For the molecule `CC(O)[C@H]1C(=O)N2C(C(=O)[O-])=C(SCc3n(C)cc[n+]3C)[C@H](C)C12` (some centres not stated), the Relative rate in data set [1] came out at 0.003. Besides, the MIC in data set [2] was 0.004 µg/mL (≈ 0.0114 µM); in data set [3], 0.06 µg/mL (≈ 0.171 µM); in data set [4], 1 µg/mL (≈ 2.85 µM); in data set [5], 0.016 µg/mL (≈ 0.0455 µM); in data set [6], 0.03 µg/mL (≈ 0.0854 µM); in data set [7] it was 0.008 µg/mL (≈ 0.0228 µM).
Molecule `CC(O)[C@H]1C(=O)N2C(C(=O)[O-])=C(SCc3cc[n+](C)cc3)[C@H](C)C12` (some centres not stated) returned a Relative rate in data set [1] of 0.02. The minimum inhibitory concentration (MIC) in data set [2] amounted to 0.016 µg/mL (≈ 0.0459 µM); in data set [3], 0.06 µg/mL (≈ 0.172 µM); in data set [4], 0.5 µg/mL (≈ 1.44 µM); in data set [5], 0.03 µg/mL (≈ 0.0861 µM); in data set [6] it was 0.03 µg/mL (≈ 0.0861 µM); in data set [7], 0.016 µg/mL (≈ 0.0459 µM).
Molecule `Cc1c(CSC2=C(C(=O)[O-])N3C(=O)[C@H](C(C)O)C3C2)ccc[n+]1C` (some centres not stated) gave a Relative rate in data set [1] of 0.4. For the same molecule, the MIC in data set [2] was found to be 0.008 µg/mL (≈ 0.023 µM); in data set [3] it was 0.016 µg/mL (≈ 0.0459 µM); in data set [4] it was 0.5 µg/mL (≈ 1.44 µM); in data set [5], 0.03 µg/mL (≈ 0.0861 µM); in data set [6] it was 0.03 µg/mL (≈ 0.0861 µM); in data set [7], 0.016 µg/mL (≈ 0.0459 µM).
Take `Cc1c(CSC2=C(C(=O)[O-])N3C(=O)[C@H](C(C)O)C3[C@H]2C)ccc[n+]1C` (some centres not stated): in data set [1], the Relative rate was determined as 0.01. Moreover, the MIC in data set [2] worked out at 0.004 µg/mL (≈ 0.011 µM); in data set [3] it was 0.016 µg/mL (≈ 0.0441 µM); in data set [4], 2 µg/mL (≈ 5.52 µM); in data set [5] it was 0.03 µg/mL (≈ 0.0828 µM); in data set [6], 0.16 µg/mL (≈ 0.441 µM); in data set [7], 0.016 µg/mL (≈ 0.0441 µM).
The molecule `CC(O)[C@H]1C(=O)N2C(C(=O)[O-])=C(SCc3n(C)cc[n+]3C)CC12` (some centres not stated) registered a Relative rate in data set [1] of 0.2. Moreover, the MIC is 0.008 µg/mL (≈ 0.0237 µM) in data set [2]; 0.03 µg/mL (≈ 0.0889 µM) in data set [3]; 2 µg/mL (≈ 5.93 µM) in data set [4]; 0.008 µg/mL (≈ 0.0237 µM) in data set [5]; 0.004 µg/mL (≈ 0.0119 µM) in data set [8]; 0.016 µg/mL (≈ 0.0474 µM) in data set [6].
`C[C@@H](O)[C@H]1C(=O)N2C(C(=O)O)=C(SCCN=CN)C[C@H]12` [IMIPENEM ANHYDROUS] gave a Relative rate in data set [1] of 1. In addition, the MIC in data set [2] is 0.016 µg/mL (≈ 0.0534 µM); in data set [3], 0.06 µg/mL (≈ 0.2 µM); in data set [4] it was 0.25 µg/mL (≈ 0.835 µM); in data set [5] it was 0.03 µg/mL (≈ 0.1 µM); in data set [6], 0.03 µg/mL (≈ 0.1 µM); in data set [7], 0.008 µg/mL (≈ 0.0267 µM).
